Source: PubChem (Johns Hopkins Ion Channel Center)
TRPC4 block – TRPC4 (mouse) channel inhibition; 300,000 compounds, 0.39% hits; B-score at 10 µM; HEK293 TRPC4beta/mu-opioid, DAMGO-evoked Fluo4 calcium flux; hits give low values; Q9QUQ5; AID 2247;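 active = B-score over 3 SD under the library average, no early fluorescence shift, positive overall ratio signal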
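System: stable TRPC4beta/mu-opioid receptor HEK293 cells; Dosing: single-point compound dosing; Measured by: Fluo4 Ca2+ flux fluorescence; Read-out basis: per-well B score of integrated baseline-normalized Fluo4 ratio.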
TRPC4 act – TRPC4 (mouse) channel activation; AID 2237; 310,000 compounds, 0.49% hits; Q9QUQ5; B-score at 10 µM; HEK293 TRPC4beta/mu-opioid, Fluo4 calcium fluorescence; hits give high values;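 active = B-score above 5 SD of library B-scores, and initial fluorescence ratio not above library mean plus 5 SD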;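 note: positive B-score marks a calcium rise read as TRPC4 activation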
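Assay system – TRPC4beta and mu-opioid receptor HEK293 stable cells · Measured by – Fluo4 fluorescence, kinetic · Schedule – dye loading 45 min room temperature, 110 s kinetic read · Read-out – B-scored integrated calcium fluorescence ratio · Controls – buffer and maximal DAMGO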
TRPC4 PAM – allosteric potentiators of mouse TRPC4 channel; 310,000 compounds, 0.42% hits; HEK293 TRPC4beta/mu-opioid, DAMGO EC20, Fluo-4 Ca2+ flux; hits give high values; Q9QUQ5; B-score at 10 µM; AID 2227;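 active = B-score of calcium response area above 5 SD of library B-scores, with initial fluorescence ratio within 5 SD of library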;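 note: B-score of integrated fluorescence ratio over time as area under calcium response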
TRPC6 inh – inhibitors of mouse TRPC6 channel; Q61143; HEK293-TRPC6, membrane potential dye, ACh-evoked depolarization; hits give low values; B-score at 10 µM; 310,000 compounds, 1.1% hits;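 active = B-score under library mean minus 3 SD, initial fluorescence not abnormally high, positive integrated signal ratio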;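 note: B-score derived from integrated fluorescence ratio over the kinetic read; more negative B-score means stronger inhibition of depolarization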
Target sequence (Q61143 whole entry, looked up): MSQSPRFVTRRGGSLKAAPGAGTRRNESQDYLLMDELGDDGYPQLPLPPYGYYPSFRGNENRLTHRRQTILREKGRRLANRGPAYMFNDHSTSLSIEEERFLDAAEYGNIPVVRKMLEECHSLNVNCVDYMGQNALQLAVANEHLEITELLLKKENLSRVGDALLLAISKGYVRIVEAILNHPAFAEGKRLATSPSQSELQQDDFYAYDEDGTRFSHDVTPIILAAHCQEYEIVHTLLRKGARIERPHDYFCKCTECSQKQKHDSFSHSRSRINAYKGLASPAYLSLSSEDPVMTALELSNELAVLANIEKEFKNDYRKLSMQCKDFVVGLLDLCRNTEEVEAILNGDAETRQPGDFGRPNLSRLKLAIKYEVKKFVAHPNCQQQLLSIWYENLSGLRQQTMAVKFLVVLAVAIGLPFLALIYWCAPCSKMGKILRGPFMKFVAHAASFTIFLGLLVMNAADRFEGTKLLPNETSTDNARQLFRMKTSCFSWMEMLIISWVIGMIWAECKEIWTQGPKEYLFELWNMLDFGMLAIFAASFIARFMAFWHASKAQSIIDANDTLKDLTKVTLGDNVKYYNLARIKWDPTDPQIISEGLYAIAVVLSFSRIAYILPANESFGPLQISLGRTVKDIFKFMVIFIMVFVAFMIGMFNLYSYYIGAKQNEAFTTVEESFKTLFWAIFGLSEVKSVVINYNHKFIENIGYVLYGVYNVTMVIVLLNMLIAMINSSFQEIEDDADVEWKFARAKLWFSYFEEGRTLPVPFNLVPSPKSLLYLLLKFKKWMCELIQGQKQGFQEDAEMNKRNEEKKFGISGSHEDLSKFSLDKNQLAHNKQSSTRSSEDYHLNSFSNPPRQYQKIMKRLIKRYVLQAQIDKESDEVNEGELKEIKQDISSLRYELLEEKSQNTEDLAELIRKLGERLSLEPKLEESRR
TRPC6 act – activators of mouse TRPC6 channel; Q61143; HEK293-TRPC6 membrane potential dye fluorescence; hits give high values; B-score at 10 µM; 310,000 compounds, 0.13% hits; AID 2550;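 active = B-score of the integrated fluorescence ratio above library mean plus 3 SD, and starting fluorescence ratio within library mean plus 5 SD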;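 note: higher score means more depolarization so channel activation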
TRPC4 spec 2 – second selectivity test of TRPC6 inhibitors: effect on mouse TRPC4; 920 compounds, 42% hits; HEK293 TRPC4/MOR, membrane potential dye fluorescence; channel activated by saturating DAMGO dose; inhibition, % at 10 µM; shares compounds with TRPC6 inh;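 active = compounds whose fluorescence signal differed from control wells by over 3 SD, either direction, in both duplicate plates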
TRPC4 spec – tests whether TRPC6 inhibitors also affect mouse TRPC4 | shares compounds with TRPC6 inh | activity change, negative = inhibition, % at 10 µM | AID 2777 | HEK293 TRPC4/mu-opioid, membrane potential fluorescence | 920 compounds, 61% hits;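 active = rise or fall in signal beyond 3 SD of buffer-only wells in both replicate plates, either sign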;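 note: integrated kinetic ratio of fluorescence range over baseline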
HEK293 MPD ctr 2-1 – second counter-screen for TRPC6 inhibitors: parental HEK293 cells. AID 2779. parental HEK293 membrane potential dye fluorescence; maximal acetylcholine challenge after compound addition. signal change vs control, % at 10 µM. shares compounds with TRPC6 inh. 920 compounds, 31% hits;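 active = membrane potential signal moving either way by over 3 SD of the maximum-effect control, in both duplicate plates, meaning non-specific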
HEK293 MPD ctr-1 – checks TRPC6 inhibitor effects in parental HEK293 cells; shares compounds with TRPC6 inh; parental HEK293 membrane potential dye fluorescence; membrane potential signal change, % at 10 µM; 920 compounds, 60% hits; AID 2780;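 active = membrane potential signal shifting up or down by more than 3 SD of buffer-only wells, on both duplicate plates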
HEK293 MPD ctr-2 – parental HEK293 nonspecific activity of TRPC6 modulators | membrane potential signal change, % at 10 µM | 2,400 compounds, 51% hits | membrane potential dye fluorescence | shares compounds with TRPC6 inh;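 active = membrane potential signal moves up or down beyond 5 SD from buffer-only wells, on both duplicate plates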
HEK293 MPD ctr 2-2 – parental HEK293 nonspecific activity of TRPC6 modulators, second screen; shares compounds with TRPC6 inh; membrane potential dye fluorescence; after compound, maximal acetylcholine stimulation; inhibition, % at 10 µM; 2,400 compounds, 14% hits;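 active = membrane potential signal drops by more than 5 SD from the mean control signal, in both duplicate plates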;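 note: plate controls were acetylcholine ECmax control wells for no effect and buffer only wells for full effect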
TRPC4 ctr mod – mouse TRPC4 off-target activity of TRPC6 modulators; shares compounds with TRPC6 inh; HEK293 TRPC4/mu-opioid, membrane potential fluorescence; percent change from control (negative = decrease, positive = increase), % at 10 µM; 2,400 compounds, 69% hits; AID 488927;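 active = membrane potential signal moved up or down beyond 5 SD of buffer control wells, in both duplicate plates, actives on both sides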;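 note: plate controls were assay buffer wells for no effect and DAMGO maximal-effect wells for full effect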
TRPC4/MOR inh 2 – second selectivity test of TRPC6 modulators against mouse TRPC4; shares compounds with TRPC6 inh; HEK293 TRPC4/mu-opioid, membrane potential dye fluorescence; stimulated with maximal-effect DAMGO; inhibition, % at 10 µM; 2,400 compounds, 55% hits; AID 488928;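 active = drop in membrane potential signal beyond 5 SD of the control wells in both duplicate plates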;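 note: TRPC4 counter screen for TRPC6 hits run under conditions tuned for TRPC6 not TRPC4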
TRPC6 inh conf – mouse TRPC6 inhibitor confirmation | HEK293-TRPC6, membrane potential dye, ACh-evoked depolarization | 3,300 compounds, 43% hits | shares compounds with TRPC6 inh | AID 488960 | inhibition, % at 10 µM;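 active = fluorescence ratio falls more than 5 SD below the full-stimulation control mean, in both duplicate runs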;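 note: integrated fluorescence ratio of peak minus minimum over baseline after agonist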
TRPC6 act conf – confirmation of mouse TRPC6 activators; 2,800 compounds, 11% hits; HEK293-TRPC6 membrane potential dye fluorescence, FDSS; shares compounds with TRPC6 inh; activation, % at 10 µM;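 active = ratio signal rise beyond 5 SD above unstimulated control wells' mean, seen in both duplicate runs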;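 note: plate controls were buffer EC0 wells for no effect and acetylcholine ECmax response for full effect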
Active calls of the source: *; i = inactive; . = no result given. A selection: hits, their analogues and other compounds. The true share with any hit is near 2.3%.

SMILES | TRPC4 block | TRPC4 act | TRPC4 PAM | TRPC6 inh | TRPC6 act | HEK293 MPD ctr-2 | HEK293 MPD ctr 2-2 | TRPC4 ctr mod | TRPC4/MOR inh 2 | TRPC6 inh conf | TRPC6 act conf | others
O=C(O)Cn1ccc2cc(S(=O)(=O)N3CCCCCC3)ccc21 | i | i | i | i | i | . | . | . | . | . | .
Cc1ccccc1OCC(O)CN1CCN(CCN2C(=O)c3cccc4cccc(c34)C2=O)CC1 (stereo unspecified) | i | i | i | -5.2* | i | i | i | -18%* | 82%* | 59%* | i
CC(=O)c1cccc(Nc2cc(C)nc3ccccc23)c1 | i | i | i | -5.6* | i | -120%* | i | -20%* | 48%* | i | i
CCOc1ccc2nc(NC(=O)CSc3nc(-c4ccccc4)c(C#N)c(=O)[nH]3)sc2c1 | i | i | i | i | 12* | i | i | 20%* | i | i | 36%*
CCCS(=O)(=O)c1c(S(=O)(=O)CCC)c2ccc(C(N)=O)cn2c1C(=O)OC | i | i | i | i | i | . | . | . | . | . | .
Cc1cccc(C)c1OCC(O)CN1CCC(CN2C(=O)c3cccc4cccc(c34)C2=O)CC1 (stereo unspecified) | i | i | i | -8.3* | i | . | . | . | . | 64%* | i | TRPC4 spec 2=40%*;TRPC4 spec=-18%*;HEK293 MPD ctr 2-1=i;HEK293 MPD ctr-1=-200%*
CN(C)S(=O)(=O)c1cccc(C(=O)Nc2ccc(S(=O)(=O)N3CCCC3)cc2)c1 | . | i | i | -5.2* | i | i | i | i | i | i | i
O=Nc1c(O)n(Cc2ccccc2)c2ccccc12 | i | i | i | i | i | . | . | . | . | . | .
O=C(O)c1cc(NN=C2c3ccccc3-c3ccccc32)ccc1Cl | -8* | i | i | -5.4* | i | i | i | -12%* | 59%* | 61%* | .
CC(=O)Nc1ccc(NC(=O)C(C)OC(=O)CNS(=O)(=O)/C=C/c2ccc(C)cc2)cc1 (stereo unspecified) | i | i | i | i | i | . | . | . | . | . | .
COc1ccc(Nc2ccnc3ccccc23)cc1 | i | i | i | -8.5* | i | . | . | . | . | 54%* | i | TRPC4 spec 2=54%*;TRPC4 spec=-25%*;HEK293 MPD ctr 2-1=i;HEK293 MPD ctr-1=-284%*
CCCn1c(C)cc(=O)c2cc(NC(=O)c3cnccn3)ccc21 | i | i | i | -12* | i | -300%* | 86%* | -60%* | 60%* | 66%* | i
CN(C1=C(NC(=O)c2ccc(Cl)cc2)C(=O)c2ccccc2C1=O)c1ccccc1 | i | i | i | -5.1* | i | -100%* | i | -32%* | 65%* | i | i
Cc1c(CCOC(=O)c2ccc([N+](=O)[O-])cc2)sc[n+]1CC(=O)c1ccccc1 | -6* | i | i | -7.4* | i | -262%* | i | -40%* | 36%* | 40%* | i
COc1cc(NC(=O)C(C)Oc2ccccc2)c(OC)cc1NC(=O)c1ccccc1 (stereo unspecified) | i | i | i | i | i | . | . | . | . | . | .
Cc1ccc(OCC(COCc2ccccc2)NC(C)C)cc1 (stereo unspecified) | -6* | i | i | -9.3* | i | . | . | . | . | 101%* | . | TRPC4 spec 2=42%*;TRPC4 spec=38%*;HEK293 MPD ctr 2-1=i;HEK293 MPD ctr-1=14%*
CNC(=O)Cn1c(C)cc(=O)c2cccc(OC)c21 | i | i | i | -6.9* | i | -471%* | i | -70%* | 41%* | 40%* | i
C=CCOc1ccc(Cl)cc1CNC1CCCC1 | -6* | i | i | -7.3* | i | 321%* | 83%* | 76%* | 91%* | 72%* | .
CN(C)CCN(C(=O)c1ccc2c(c1)OCCO2)c1nc2c(Cl)cccc2s1 | i | i | i | -7.2* | i | . | . | . | . | 98%* | i | TRPC4 spec 2=26%*;TRPC4 spec=-22%*;HEK293 MPD ctr 2-1=i;HEK293 MPD ctr-1=-288%*
Cc1ccccc1-n1c(SCC(=O)O)nc2sc3c(c2c1=O)CCCC3 | i | i | i | i | i | . | . | . | . | . | .
CCOc1ccc(NS(=O)(=O)c2ccc(C(=O)NCC(c3ccc(OC)cc3)N3CCCC3)cc2)cc1 (stereo unspecified) | i | i | i | i | i | . | . | . | . | . | .
CN(C)S(=O)(=O)c1cccc(NC(=S)NCCc2ccccn2)c1 | i | i | i | i | i | . | . | . | . | . | .
CN1CCN(CCCN2c3ccccc3Sc3ccc(Cl)cc32)CC1 | i | i | i | i | i | . | . | . | . | . | .
CC(C)N(CC#CC(O)(c1ccccc1)c1ccccc1)C(C)C | i | i | i | -6.4* | i | 115%* | 96%* | 22%* | i | 73%* | .
COc1ccc(S(=O)(=O)NC(C)C(=O)Nc2ccc3c(c2)OCCO3)cc1OC (stereo unspecified) | i | i | i | -6.1* | i | i | i | i | i | i | i
Cc1cc(C)n(-c2nc(SCCN(C)C)c3c4c(sc3n2)COC(C)(C)C4)n1 | i | i | i | -9.8* | i | . | . | . | . | 57%* | i | TRPC4 spec 2=48%*;TRPC4 spec=-15%*;HEK293 MPD ctr 2-1=i;HEK293 MPD ctr-1=-304%*
CN(CCC(=O)c1ccccc1)CCC(=O)c1ccccc1 | i | i | i | -5.3* | i | i | i | 10%* | i | i | .
